Data on 2 molecules can be found in ChEMBL document CHEMBL1154183, “Structure-based optimization of potent and selective inhibitors of the tyrosine kinase erythropoietin producing human hepatocellular carcinoma receptor B4 (EphB4)” (J Med Chem, 2009).

A short description of experiment [1]: Inhibition of AMPK assessed as remaining enzyme activity at 3 uM relative to DMSO. The method, boiled down: (§1)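 Panel assay run robotically at room temperature for 30 min with 10 mM magnesium acetate and [γ-33P]ATP (800 cpm/pmol) at 5, 20 or 50 μM, chosen per kinase to be at or below its ATP Km. Reactions were started with MgATP, stopped with orthophosphoric acid and spotted on P81 filters. Activity is the mean of duplicates at a single inhibitor concentration, as % of DMSO control.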

The target in experiment [2] is Serine/threonine-protein kinase BRSK2 (Homo sapiens) (UniProt Q8IWQ3). The experiment is described as follows: Inhibition of BRSK2 assessed as remaining enzyme activity at 3 uM relative to DMSO. The method, boiled down: as §1
For experiment [3], the target named is Serine/threonine-protein kinase PAK 5 (Homo sapiens) (UniProt Q9P286). The experiment is described as follows: Inhibition of PAK5 assessed as remaining enzyme activity at 3 uM relative to DMSO. The method, boiled down: (§2)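 Radiometric kinase assay run robotically at room temperature for 30 min. Contained 10 mM magnesium acetate and [γ-33P]ATP (800 cpm/pmol) at 5, 20 or 50 μM, chosen per kinase to be at or below its ATP Km. Reactions were started with MgATP, stopped with orthophosphoric acid and spotted onto P81 filters. Result is mean % activity of duplicates at one inhibitor concentration versus DMSO control.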
Chain of Serine/threonine-protein kinase PAK 5 (Homo sapiens) (Q9P286 whole entry, looked up): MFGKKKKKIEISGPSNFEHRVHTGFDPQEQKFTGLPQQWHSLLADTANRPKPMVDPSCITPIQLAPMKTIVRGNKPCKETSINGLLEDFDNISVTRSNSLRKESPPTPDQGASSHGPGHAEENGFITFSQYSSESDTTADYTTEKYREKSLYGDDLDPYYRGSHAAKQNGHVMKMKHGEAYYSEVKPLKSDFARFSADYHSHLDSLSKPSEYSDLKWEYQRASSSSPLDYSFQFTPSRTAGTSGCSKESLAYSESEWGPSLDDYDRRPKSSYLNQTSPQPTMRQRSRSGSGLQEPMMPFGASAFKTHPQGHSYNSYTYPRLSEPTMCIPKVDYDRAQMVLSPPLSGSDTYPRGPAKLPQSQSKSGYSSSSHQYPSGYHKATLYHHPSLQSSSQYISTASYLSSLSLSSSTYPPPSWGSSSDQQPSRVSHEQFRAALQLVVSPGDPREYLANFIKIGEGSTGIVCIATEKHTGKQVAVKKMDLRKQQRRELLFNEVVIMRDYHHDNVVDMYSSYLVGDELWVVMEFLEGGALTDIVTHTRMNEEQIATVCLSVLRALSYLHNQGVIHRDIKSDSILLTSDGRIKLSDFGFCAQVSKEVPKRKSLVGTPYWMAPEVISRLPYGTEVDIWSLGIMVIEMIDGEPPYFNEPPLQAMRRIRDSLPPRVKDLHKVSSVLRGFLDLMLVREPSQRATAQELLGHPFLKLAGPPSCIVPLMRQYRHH

In experiment [4] the target is Inhibitor of nuclear factor kappa-B kinase subunit epsilon (Homo sapiens) (UniProt Q14164). The experiment can be described thus: Inhibition of IKKepsilon assessed as remaining enzyme activity at 3 uM relative to DMSO. The method, boiled down:
(§3)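 Dundee kinase panel, radiometric: [γ-33P]ATP (800 cpm/pmol) at 5, 20 or 50 μM, at or below each kinase's ATP Km; 10 mM magnesium acetate; robotic, room temperature, 30 min. Reactions started with MgATP, stopped with orthophosphoric acid, spotted onto P81 filters. Inhibitor tested at a single concentration; mean % activity of duplicates relative to DMSO control.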

Experiment [5] deals with Tyrosine-protein kinase Fyn (Homo sapiens) (UniProt P06241). The experiment can be described thus: Binding affinity to FYN assessed as percentage of kinase remaining bound to the bead at 1 uM by T7 phage display based binding assay. The method, boiled down: (§4)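 Competition binding assay run by a contract lab. Each kinase was expressed as a fusion to T7 phage, full-length for small kinases and catalytic domain for large ones. Phage were mixed with an immobilized known kinase inhibitor on streptavidin magnetic beads and with test compound at a single 1 μM. Kinase/phage still bound to the beads was quantified by qPCR and expressed as % of DMSO control.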

The target in experiment [6] is Platelet-derived growth factor receptor alpha (Homo sapiens) (UniProt P16234). The experiment can be described thus: Binding affinity to PDGFRA assessed as percentage of kinase remaining bound to the bead at 1 uM by T7 phage display based binding assay. The method, boiled down:
as §4

Experiment [7] addresses Serine/threonine-protein kinase PAK 5 (Homo sapiens) (UniProt Q9P286). The experiment can be described thus: Inhibition of PAK5 assessed as remaining enzyme activity at 1 uM relative to DMSO. The method, boiled down:
as §2

The target in experiment [8] is Tyrosine-protein kinase ABL1 (Homo sapiens) (UniProt P00519). The experiment is described as follows: Binding affinity to phosphorylated ABL1 assessed as percentage of kinase remaining bound to the bead at 1 uM by T7 phage display based binding assay. The method, boiled down: as §4
The target of experiment [9] is Platelet-derived growth factor receptor beta (Homo sapiens) (UniProt P09619). The experiment can be described thus: Binding affinity to PDGFRB assessed as percentage of kinase remaining bound to the bead at 1 uM by T7 phage display based binding assay. The method, boiled down:
as §4

Experiment [10] concerns the target Cyclin-dependent kinase 2 (Homo sapiens) (UniProt P24941). The experiment can be described thus: Inhibition of CDK2 assessed as remaining enzyme activity at 1 uM relative to DMSO. The method, boiled down:
as §3

Experiment [11] concerns the target Ribosomal protein S6 kinase alpha-6 (Homo sapiens) (UniProt Q9UK32). The experiment can be described thus: Binding affinity to RSK4 kinase domain 2 C-terminal assessed as percentage of kinase remaining bound to the bead at 1 uM by T7 phage display based binding assay. The method, boiled down: as §4
Experiment [12] deals with Cytoplasmic tyrosine-protein kinase BMX (Homo sapiens) (UniProt P51813). The experiment can be described thus: Binding affinity to BMX assessed as percentage of kinase remaining bound to the bead at 1 uM by T7 phage display based binding assay. The method, boiled down: as §4
Experiment [13] deals with Dual specificity mitogen-activated protein kinase kinase 1 (Homo sapiens) (UniProt Q02750). The experiment is described as follows: Inhibition of MKK1 assessed as remaining enzyme activity at 1 uM relative to DMSO. The method, boiled down:
as §2

Experiment [14] addresses Serine/threonine-protein kinase 3 (Homo sapiens) (UniProt Q13188). The experiment is described as follows: Inhibition of MST2 assessed as remaining enzyme activity at 1 uM relative to DMSO. The method, boiled down:
as §2

Experiment [15] concerns the target Serine/threonine-protein kinase SIK1 (Homo sapiens) (UniProt P57059). The experiment can be described thus: Binding affinity to SIK assessed as percentage of kinase remaining bound to the bead at 1 uM by T7 phage display based binding assay. The method, boiled down:
as §4

In experiment [16] the target is Dual specificity tyrosine-phosphorylation-regulated kinase 1A (Homo sapiens) (UniProt Q13627). The experiment is described as follows: Inhibition of DYRK1A assessed as remaining enzyme activity at 1 uM relative to DMSO.
Experiment [17] concerns the target Casein kinase I isoform alpha (Homo sapiens) (UniProt P48729). The experiment can be described thus: Inhibition of CK1 assessed as remaining enzyme activity at 1 uM relative to DMSO. The method, boiled down: (§5)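 Radiometric kinase assay run robotically at room temperature for 30 min, linear in time and enzyme. Conditions: 10 mM magnesium acetate, [γ-33P]ATP (800 cpm/pmol) at 5, 20 or 50 μM per kinase, at or below its ATP Km. Started with MgATP and stopped with orthophosphoric acid, then spotted on P81 filters. Reported as mean % activity of duplicates versus DMSO controls.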

Experiment [18] concerns the target RAF proto-oncogene serine/threonine-protein kinase (Homo sapiens) (UniProt P04049). The experiment is described as follows: Binding affinity to RAF1 assessed as percentage of kinase remaining bound to the bead at 1 uM by T7 phage display based binding assay. The method, boiled down: as §4
Experiment [19] addresses Mitogen-activated protein kinase kinase kinase 11 (Homo sapiens) (UniProt Q16584). The experiment can be described thus: Inhibition of MLK3 assessed as remaining enzyme activity at 1 uM relative to DMSO. The method, boiled down:
as §2

Experiment [20] addresses Serine/threonine-protein kinase N2 (Homo sapiens) (UniProt Q16513). The experiment is described as follows: Inhibition of PRK2 assessed as remaining enzyme activity at 1 uM relative to DMSO.
For the next experiment, the target named is Ephrin type-B receptor 3 (Homo sapiens, UniProt P54753). The experiment is described as follows: Inhibition of EphB3 by [gamma33-P]ATP based assay. The method, boiled down: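 Radiometric [γ-33P]ATP kinase assay against Eph kinases, following a protocol similar to the Mg-acetate/MgATP filter-binding method.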
In experiment [21] the target is Epidermal growth factor receptor (Homo sapiens) (UniProt P00533). The experiment is described as follows: Binding affinity to EGFR assessed as percentage of kinase remaining bound to the bead at 1 uM by T7 phage display based binding assay. The method, boiled down: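 Kinases expressed as T7 phage fusions (full-length for small kinases, catalytic domain for large). Phage mixed with an immobilized known kinase inhibitor on streptavidin magnetic beads plus test compound at a single 1 μM concentration. Ligand displacement from the ATP site was read by quantitative PCR as % kinase/phage still bead-bound versus DMSO control. Human kinases.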

Experiment [22] has as its target MAP/microtubule affinity-regulating kinase 3 (Homo sapiens) (UniProt P27448). The experiment can be described thus: Inhibition of MARK3 assessed as remaining enzyme activity at 1 uM relative to DMSO. The method, boiled down: as §5
For experiment [23], the target named is Ephrin type-B receptor 3 (Homo sapiens) (UniProt P54753). The experiment is described as follows: Inhibition of EPHB3 assessed as remaining enzyme activity at 1 uM relative to DMSO. The method, boiled down:
as §5

Chain of Serine/threonine-protein kinase 3 (Homo sapiens) (Q13188 whole entry): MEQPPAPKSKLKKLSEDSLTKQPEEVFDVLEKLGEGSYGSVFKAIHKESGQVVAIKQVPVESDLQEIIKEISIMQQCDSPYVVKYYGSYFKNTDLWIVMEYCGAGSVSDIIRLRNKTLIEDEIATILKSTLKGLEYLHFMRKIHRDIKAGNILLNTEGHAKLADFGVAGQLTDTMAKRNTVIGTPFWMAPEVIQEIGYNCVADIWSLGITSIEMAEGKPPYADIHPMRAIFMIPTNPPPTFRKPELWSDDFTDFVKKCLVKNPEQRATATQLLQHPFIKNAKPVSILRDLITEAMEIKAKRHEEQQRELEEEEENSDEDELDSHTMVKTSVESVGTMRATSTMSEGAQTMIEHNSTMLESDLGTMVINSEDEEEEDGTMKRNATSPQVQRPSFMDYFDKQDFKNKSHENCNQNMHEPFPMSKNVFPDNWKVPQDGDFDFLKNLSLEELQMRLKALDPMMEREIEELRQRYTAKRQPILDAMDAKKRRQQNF
Chain of RAF proto-oncogene serine/threonine-protein kinase (Homo sapiens) (P04049 whole entry): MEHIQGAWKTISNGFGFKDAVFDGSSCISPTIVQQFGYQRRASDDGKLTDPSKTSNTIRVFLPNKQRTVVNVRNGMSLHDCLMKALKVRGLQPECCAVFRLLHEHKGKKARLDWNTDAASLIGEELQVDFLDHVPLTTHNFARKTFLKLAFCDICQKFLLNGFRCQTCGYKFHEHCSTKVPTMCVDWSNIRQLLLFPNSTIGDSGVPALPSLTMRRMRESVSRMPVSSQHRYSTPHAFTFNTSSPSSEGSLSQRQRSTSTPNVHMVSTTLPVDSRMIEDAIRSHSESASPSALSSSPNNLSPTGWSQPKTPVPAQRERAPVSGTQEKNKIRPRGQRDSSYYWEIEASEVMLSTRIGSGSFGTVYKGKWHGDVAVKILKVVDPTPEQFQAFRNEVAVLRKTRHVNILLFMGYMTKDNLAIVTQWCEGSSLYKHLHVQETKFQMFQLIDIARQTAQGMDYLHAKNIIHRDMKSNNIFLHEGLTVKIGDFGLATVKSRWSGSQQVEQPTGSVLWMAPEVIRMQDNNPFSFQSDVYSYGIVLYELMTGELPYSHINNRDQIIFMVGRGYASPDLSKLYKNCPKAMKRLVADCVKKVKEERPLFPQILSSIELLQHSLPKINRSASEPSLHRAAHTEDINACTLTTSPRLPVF
Chain of Dual specificity mitogen-activated protein kinase kinase 1 (Homo sapiens) (Q02750 whole entry): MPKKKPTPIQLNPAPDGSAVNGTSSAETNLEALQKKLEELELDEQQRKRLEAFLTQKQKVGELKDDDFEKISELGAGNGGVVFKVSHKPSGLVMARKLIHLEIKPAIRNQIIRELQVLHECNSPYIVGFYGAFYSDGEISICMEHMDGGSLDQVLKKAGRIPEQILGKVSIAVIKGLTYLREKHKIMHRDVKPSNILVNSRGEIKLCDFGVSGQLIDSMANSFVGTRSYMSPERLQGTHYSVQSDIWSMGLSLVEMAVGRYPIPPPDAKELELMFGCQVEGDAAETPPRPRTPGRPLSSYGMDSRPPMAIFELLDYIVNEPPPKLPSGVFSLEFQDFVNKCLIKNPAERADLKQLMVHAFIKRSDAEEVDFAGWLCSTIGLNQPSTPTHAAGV
Chain of Platelet-derived growth factor receptor alpha (Homo sapiens) (P16234 whole entry): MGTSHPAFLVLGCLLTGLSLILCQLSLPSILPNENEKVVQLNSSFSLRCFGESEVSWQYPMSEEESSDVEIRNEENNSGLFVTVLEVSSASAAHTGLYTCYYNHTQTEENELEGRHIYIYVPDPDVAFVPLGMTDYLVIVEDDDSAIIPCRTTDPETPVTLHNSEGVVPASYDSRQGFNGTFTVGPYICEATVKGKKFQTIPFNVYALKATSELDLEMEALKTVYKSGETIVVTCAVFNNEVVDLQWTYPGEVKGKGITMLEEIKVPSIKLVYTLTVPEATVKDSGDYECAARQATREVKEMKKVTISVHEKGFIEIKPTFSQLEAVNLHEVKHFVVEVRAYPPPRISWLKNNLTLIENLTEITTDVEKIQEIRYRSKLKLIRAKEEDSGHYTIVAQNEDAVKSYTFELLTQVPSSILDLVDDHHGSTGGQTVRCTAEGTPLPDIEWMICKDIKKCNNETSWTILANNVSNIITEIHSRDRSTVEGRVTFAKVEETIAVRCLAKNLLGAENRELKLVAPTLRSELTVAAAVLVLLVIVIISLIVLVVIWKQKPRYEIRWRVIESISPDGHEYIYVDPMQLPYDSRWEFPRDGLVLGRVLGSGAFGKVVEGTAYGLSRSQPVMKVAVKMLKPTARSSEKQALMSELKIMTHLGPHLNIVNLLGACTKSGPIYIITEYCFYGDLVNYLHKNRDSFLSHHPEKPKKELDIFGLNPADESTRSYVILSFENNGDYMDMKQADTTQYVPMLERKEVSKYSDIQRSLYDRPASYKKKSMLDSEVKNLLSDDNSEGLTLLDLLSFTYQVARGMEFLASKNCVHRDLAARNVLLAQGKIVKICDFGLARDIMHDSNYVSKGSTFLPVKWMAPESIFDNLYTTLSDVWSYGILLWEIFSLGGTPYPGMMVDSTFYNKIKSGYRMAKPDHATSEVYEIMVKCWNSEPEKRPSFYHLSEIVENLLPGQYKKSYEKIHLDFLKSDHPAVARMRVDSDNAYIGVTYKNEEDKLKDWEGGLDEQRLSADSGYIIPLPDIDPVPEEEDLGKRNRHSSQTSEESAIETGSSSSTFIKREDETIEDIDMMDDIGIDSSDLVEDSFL
Chain of Ribosomal protein S6 kinase alpha-6 (Homo sapiens) (Q9UK32 whole entry, the tested form may be a part): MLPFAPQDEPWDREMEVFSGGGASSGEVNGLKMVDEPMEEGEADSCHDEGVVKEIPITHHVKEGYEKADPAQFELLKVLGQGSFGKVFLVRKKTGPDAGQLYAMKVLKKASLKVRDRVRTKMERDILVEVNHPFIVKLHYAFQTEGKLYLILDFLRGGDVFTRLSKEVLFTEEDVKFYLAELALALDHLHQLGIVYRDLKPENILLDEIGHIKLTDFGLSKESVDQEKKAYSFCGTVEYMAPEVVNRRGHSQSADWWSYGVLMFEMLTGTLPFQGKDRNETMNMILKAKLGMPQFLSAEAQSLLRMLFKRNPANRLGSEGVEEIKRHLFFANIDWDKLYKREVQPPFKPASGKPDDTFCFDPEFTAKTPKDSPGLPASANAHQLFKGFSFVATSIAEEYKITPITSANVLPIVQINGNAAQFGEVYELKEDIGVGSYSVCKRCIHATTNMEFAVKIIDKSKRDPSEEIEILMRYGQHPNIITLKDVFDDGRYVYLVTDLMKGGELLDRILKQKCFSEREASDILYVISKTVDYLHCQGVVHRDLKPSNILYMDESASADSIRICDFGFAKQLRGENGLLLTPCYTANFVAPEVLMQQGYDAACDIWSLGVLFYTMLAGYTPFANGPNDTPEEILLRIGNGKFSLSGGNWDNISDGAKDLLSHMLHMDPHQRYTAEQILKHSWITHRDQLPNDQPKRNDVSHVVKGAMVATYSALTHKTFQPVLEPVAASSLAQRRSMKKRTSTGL
Chain of MAP/microtubule affinity-regulating kinase 3 (Homo sapiens) (P27448 whole entry, looked up): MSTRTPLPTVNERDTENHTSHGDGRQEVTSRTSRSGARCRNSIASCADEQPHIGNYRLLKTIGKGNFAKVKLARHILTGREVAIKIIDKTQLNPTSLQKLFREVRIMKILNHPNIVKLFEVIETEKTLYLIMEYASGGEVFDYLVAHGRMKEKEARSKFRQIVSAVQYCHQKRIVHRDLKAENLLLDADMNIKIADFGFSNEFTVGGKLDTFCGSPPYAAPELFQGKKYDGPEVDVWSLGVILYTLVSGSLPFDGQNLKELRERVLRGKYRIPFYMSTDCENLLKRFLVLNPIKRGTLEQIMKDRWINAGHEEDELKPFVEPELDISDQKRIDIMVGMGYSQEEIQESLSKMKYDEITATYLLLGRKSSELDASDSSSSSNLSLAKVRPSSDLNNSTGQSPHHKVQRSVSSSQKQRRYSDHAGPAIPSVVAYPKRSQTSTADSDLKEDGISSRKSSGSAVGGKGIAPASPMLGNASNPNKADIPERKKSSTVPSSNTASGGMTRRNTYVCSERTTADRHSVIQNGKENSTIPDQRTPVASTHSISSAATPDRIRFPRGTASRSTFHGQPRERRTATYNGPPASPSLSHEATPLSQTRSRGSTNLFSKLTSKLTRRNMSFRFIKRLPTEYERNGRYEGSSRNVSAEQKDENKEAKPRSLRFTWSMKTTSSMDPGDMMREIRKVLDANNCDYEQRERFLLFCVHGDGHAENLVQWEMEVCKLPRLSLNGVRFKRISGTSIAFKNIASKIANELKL

Take `COc1ccccc1-n1c(-c2ccccc2C)cn2c3c(=O)[nH]c(=O)n(C)c3nc12`: the Activity in experiment [1] stood at 92%; in [2], 81%; in experiment [3], 94%; in experiment [4] it was 101%.
Turning to `COc1ccccc1-n1c(-c2cc(O)ccc2C)cn2c3c(=O)[nH]c(=O)n(C)c3nc12`, the Activity in experiment [5] was 0.25%; in [6] it was 84%; in experiment [7] it was 94%; in [8], 0.15%; in experiment [9], 53%; in experiment [10], 90%. Further, the Activity in experiment [11] is 5.8%; in experiment [12], 55%; in experiment [13] it was 70%; in experiment [14], 111%; in experiment [15], 41%; in experiment [16] it was 99%. The Activity in [17] was found to be 93%; in [18] it was 14%; in experiment [19], 101%; in [20], 93%; in [21] it was 8.6%; in experiment [22], 96%. Further, the Activity in experiment [23] is 3%. This molecule had an IC50 against Ephrin type-B receptor 3 of 15 nM.
